This is an account of results in article PMC10127574 (ACS chemical biology, 2015).

One assay addresses T1, extracellular IDE (Homo sapiens, UniProt P14735).
T1 sequence (P14735 1-1019): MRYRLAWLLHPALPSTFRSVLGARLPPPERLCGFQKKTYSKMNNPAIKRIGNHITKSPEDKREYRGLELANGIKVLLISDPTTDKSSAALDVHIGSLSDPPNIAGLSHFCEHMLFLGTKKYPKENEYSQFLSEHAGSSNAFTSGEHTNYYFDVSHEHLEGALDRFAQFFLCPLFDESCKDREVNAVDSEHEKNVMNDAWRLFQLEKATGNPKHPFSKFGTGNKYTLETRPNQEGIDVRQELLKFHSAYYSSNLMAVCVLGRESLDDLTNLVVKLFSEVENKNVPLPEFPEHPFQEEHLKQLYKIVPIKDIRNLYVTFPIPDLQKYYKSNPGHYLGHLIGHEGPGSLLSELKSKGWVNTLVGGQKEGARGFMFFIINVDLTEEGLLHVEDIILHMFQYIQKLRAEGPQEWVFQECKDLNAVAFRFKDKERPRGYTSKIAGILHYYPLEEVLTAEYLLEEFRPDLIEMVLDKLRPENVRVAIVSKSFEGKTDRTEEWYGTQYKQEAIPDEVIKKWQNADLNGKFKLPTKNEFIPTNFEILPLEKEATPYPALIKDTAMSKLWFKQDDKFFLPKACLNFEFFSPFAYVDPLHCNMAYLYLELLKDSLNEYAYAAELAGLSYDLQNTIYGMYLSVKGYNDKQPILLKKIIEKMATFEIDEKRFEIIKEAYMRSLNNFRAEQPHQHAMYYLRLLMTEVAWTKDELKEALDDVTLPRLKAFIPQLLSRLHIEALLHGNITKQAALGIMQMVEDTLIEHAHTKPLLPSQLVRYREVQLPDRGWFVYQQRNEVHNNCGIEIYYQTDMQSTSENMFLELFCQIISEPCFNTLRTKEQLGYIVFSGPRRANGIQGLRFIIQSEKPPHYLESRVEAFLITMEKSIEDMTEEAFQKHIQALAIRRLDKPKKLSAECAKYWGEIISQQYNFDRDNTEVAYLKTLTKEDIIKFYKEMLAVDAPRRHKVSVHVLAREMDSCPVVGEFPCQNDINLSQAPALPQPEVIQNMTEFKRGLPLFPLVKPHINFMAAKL
Briefly: cell-based IDE activity assay. The following applies: for activity by hit cutoff criteria: Table 1 screening assays. A digest of the protocol: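 Extracellular IDE secreted by HEK-293 cells, harvested mechanically rather than by trypsin, served as the endogenous enzyme source. Activity was read by fluorescence polarization with fluoresceinated, biotinylated Aß peptide (FAßB) in DTT-free solutions. The primary screen used a nominal compound concentration of 6 μM. Confirmed hits were retested in dose-response format to give apparent IC50.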

For assay [1], the target named is T2, recombinant wild-type IDE (WT-IDE) (Homo sapiens, UniProt P14735).
T2 sequence (P14735 1-1019): T1 sequence (P14735 1-1019)
Description: cell-free IDE activity assay with fluorogenic peptide substrate FRET1. Type of assay: biochemical.

Assay [2] has as its target T3, intracellular pools of IDE (Homo sapiens, UniProt P14735).
T3 sequence (P14735 1-1019): T1 sequence (P14735 1-1019)
Briefly: intracellular IDE activity after incubation of intact HEK cells. The conditions noted are these: 10 μM, 36 h. Type of assay: cell-based. A digest of the protocol: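 Confluent HEK monolayers were exposed 36 h to 10 μM compound or DMSO vehicle, and conditioned medium was collected. Cells were washed 3× in PBS and held 30 min in hypotonic 50 mM Tris-HCl at 4 °C. They were scraped, extruded 3× through a 30G needle and spun 10,000 × g, 10 min, 4 °C. Supernatant activity was assayed by FAßB degradation without or with 1 mM DTT.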

Assay [3] deals with T4, WT-IDE (Homo sapiens, UniProt P14735).
T4 sequence (P14735 1-1019): T1 sequence (P14735 1-1019)
Briefly: kinetics of irreversible inhibition. Type of assay: biochemical. The following applies: WT-IDE 2 nM, FRET1 5 μM; rate constant of irreversible step. An outline of the steps: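 Recombinant WT-IDE (2 nM) and FRET1 substrate (5 μM) were monitored continuously at 3-s intervals, starting immediately after adding inhibitor at several concentrations. Curve fits gave observed rate constants, which were plotted against inhibitor concentration. A hyperbolic fit gave kinhib and KM. LE was taken as ΔG/heavy atoms using KM; SEI as pKM/tPSA/100 Å2.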

In assay [4] the target is T5, cysteine-free form of IDE (CF-IDE) (Homo sapiens, UniProt P14735, C819S, form not given).
T5 sequence (P14735 42-1019 C819S): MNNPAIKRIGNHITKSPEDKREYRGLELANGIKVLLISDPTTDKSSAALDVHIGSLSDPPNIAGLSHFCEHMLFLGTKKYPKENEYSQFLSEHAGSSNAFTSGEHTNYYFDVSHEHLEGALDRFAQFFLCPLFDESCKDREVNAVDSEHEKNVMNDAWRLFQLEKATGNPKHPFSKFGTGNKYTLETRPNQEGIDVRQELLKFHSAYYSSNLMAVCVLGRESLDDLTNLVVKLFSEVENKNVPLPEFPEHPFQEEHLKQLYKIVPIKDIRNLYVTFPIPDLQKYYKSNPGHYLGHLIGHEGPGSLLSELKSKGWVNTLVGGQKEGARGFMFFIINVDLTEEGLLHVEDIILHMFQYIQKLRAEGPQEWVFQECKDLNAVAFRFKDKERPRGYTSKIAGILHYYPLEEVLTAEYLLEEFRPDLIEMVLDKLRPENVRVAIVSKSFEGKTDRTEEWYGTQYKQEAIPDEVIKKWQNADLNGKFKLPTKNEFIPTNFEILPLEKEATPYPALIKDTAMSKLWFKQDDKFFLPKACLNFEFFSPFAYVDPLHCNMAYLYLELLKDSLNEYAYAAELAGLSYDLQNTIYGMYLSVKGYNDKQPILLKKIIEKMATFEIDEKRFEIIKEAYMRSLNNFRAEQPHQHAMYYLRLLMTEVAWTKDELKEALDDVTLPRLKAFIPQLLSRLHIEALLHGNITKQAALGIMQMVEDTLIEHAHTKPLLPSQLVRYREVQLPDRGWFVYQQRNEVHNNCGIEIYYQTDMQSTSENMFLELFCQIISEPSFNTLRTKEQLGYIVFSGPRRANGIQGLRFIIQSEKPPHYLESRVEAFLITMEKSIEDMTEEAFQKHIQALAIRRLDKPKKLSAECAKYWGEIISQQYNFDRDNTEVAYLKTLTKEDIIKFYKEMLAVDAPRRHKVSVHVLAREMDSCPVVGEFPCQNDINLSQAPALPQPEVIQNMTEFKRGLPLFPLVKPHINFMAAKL
Description: IDE activity assay with FRET1 using cysteine-free IDE. It is filed as biochemical. The conditions noted are these: read-out: ki CF-IDE.

Assay [5] addresses T4, WT-IDE. Briefly: test for irreversible inhibition by 100-fold dilution. It is filed as biochemical. The conditions noted are these: 100 nM IDE with high inhibitor concentration 30 min, then 100-fold dilution. An outline of the steps:
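Recombinant WT-IDE activity was measured with FRET1 substrate in DTT-free solutions under three conditions. (1) 1 nM enzyme with "high" inhibitor concentrations. (2) 1 nM enzyme with 100-fold lower concentrations. (3) 100 nM enzyme preincubated 30 min with "high" concentrations, then diluted 100-fold to 1 nM enzyme and "low" inhibitor before assay. Reversible and irreversible reference inhibitors were run alongside.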

Assay [6] has as its target T4, WT-IDE. Briefly: IDE activity in the presence of reducing agents / reversal by DTT. It is filed as biochemical.
The test system of another assay is IDE mutant sC812. Description: inhibition of single-cysteine IDE mutant sC812. It is filed as biochemical, human. The conditions noted are these: Figure 3B.
The test system of the next assay is IDE mutant sC819. Briefly: inhibition of single-cysteine IDE mutant sC819. The conditions noted are these: Figure 3B. Type of assay: biochemical, human.
Setting [7] is: read-out: IC50^app cell-based, Table 1, HEK-293 cells, extracellular IDE.
The mark [8] stands for this setting: read-out: IC50^app cell-free, Table 1, WT-IDE, FRET1.

Each structure is given as a SMILES string. Like-named read-outs stand apart in the source and are kept apart here.

As a reminder, the IC50 is the midpoint of a concentration-inhibition curve. As for `O=c1c2cc(F)ccc2sn1-c1ccccc1` [Compound 7], the “activity by hit cutoff criteria” value on extracellular IDE was “active”. For the same compound, the values for the IC50 (on extracellular IDE (setting [7]); in assay [1] (setting [8])) were 3.9 µM and 1.8 µM, respectively.
As usually defined, the Ki is the equilibrium dissociation constant of an inhibitor or competing ligand from its target. As for `O=c1c2ccccc2sn1-c1cc(S(=O)(=O)N2CCOCC2)ccc1N1CCOCC1` [Compound 1], in assay [2], the “effect on intracellular pools of IDE after prolonged incubation of intact cells” value is “unaffected”. Further, the IC50 on extracellular IDE (setting [7]) is 1.4 µM; on extracellular IDE (read-out: IC50^app cell-based, Table 2), 1.4 µM; in assay [1] (read-out: IC50^app against WT-IDE, cell-free) it was 0.233 µM; in assay [1] (setting [8]) it was 0.23 µM. The kinhib on WT-IDE [3] was found to be 2.05 min⁻¹. The Ki in assay [4] is 8.18 µM. Further, the “reversibility of inhibition in dilution experiments” value at WT-IDE [5] was “irreversible”. Moreover, on WT-IDE [6] (DTT treatment, Figure 2E), the “reversibility of WT-IDE inhibition by treatment with dithiothreitol” value is reported as “reversible”. For the same compound, at WT-IDE [6] (excess reducing agent, Supplementary Figure S1A), the “activity in the presence of excess DTT, ß-mercaptoethanol or reduced glutathione” value is recorded as “no activity was detected”. Also, in the assay on IDE mutant sC812, the “inhibition of single-cysteine mutant sC812” value is on record as “no significant effect”. In the assay on IDE mutant sC819, the “inhibition of single-cysteine mutant sC819” value is “strongly inhibited”.
For `CCN1C(=O)C=CC1=O` [NEM, N-ethylmaleimide, reference compound], at WT-IDE [5], the “reversibility of inhibition in dilution experiments” value is given as “irreversible”. For the same compound, in the assay on IDE mutant sC812, the “inhibition of single-cysteine mutant sC812” value is “completely inhibited”. Moreover, the “inhibition of single-cysteine mutant sC819” value with IDE mutant sC819 is recorded as “completely inhibited”.
For the compound `O=C(O)c1ccccc1NS(=O)(=O)c1cccc(-n2sc3ccccc3c2=O)c1` [Compound 2], the concentration for half-maximal inhibition (IC50) was determined as 2.1 µM at extracellular IDE (setting [7]) and 0.54 µM in [1] (setting [8]).
In the case of `CN(C)S(=O)(=O)c1cccc(-n2sc3ccccc3c2=O)c1` [Compound 5], at extracellular IDE, the “activity by hit cutoff criteria” value was “inactive”. Also, the IC50 on extracellular IDE (setting [7]) was greater than 10 µM.
As for `Cc1ccc(-n2sc3ccccc3c2=O)cc1S(=O)(=O)N1CCCCC1` [Compound 3], the IC50 turned out to be 4 µM at extracellular IDE (setting [7]) and 1.03 µM in [1] (setting [8]).
Consider `O=c1c2ccccc2sn1-c1cc(S(=O)(=O)N2CCOCC2)ccc1N1CCCC1` [Compound 4], for which the IC50 at extracellular IDE (setting [7]) is 5.6 µM; in [1] (setting [8]), 1.12 µM.
Regarding `O=c1c2ccccc2sn1-c1ccc(S(=O)(=O)N2CCCC2)cc1` [Compound 6], the “activity by hit cutoff criteria” value on extracellular IDE is “inactive”. In addition, the IC50 (at extracellular IDE (setting [7]); in assay [1] (setting [8])) was greater than 10 µM throughout.
On to `O=c1c2cc(C(F)(F)F)ccc2sn1-c1cc(S(=O)(=O)N2CCOCC2)ccc1N1CCOCC1` [Compound 9, 2-(2-morpholin-4-yl-5-morpholin-4-ylsulfonylphenyl)-5-(trifluoromethyl)-1,2-benzothiazol-3-one], for which the IC50 was found to be 0.12 µM against extracellular IDE and 0.071 µM in assay [1]. The compound further yielded a kinhib at WT-IDE [3] of 15.3 min⁻¹. The Ki in assay [4] turned out to be 7.89 µM.
